Data published in ChEMBL document CHEMBL3769384, “Discovery of Tetrahydropyrazolopyridine as Sphingosine 1-Phosphate Receptor 3 (S1P3)-Sparing S1P1 Agonists Active at Low Oral Doses” (J Med Chem, 2016).

Key:
[1] = Solubility of compound in FeSSIF at pH 6.5 after 24 hrs; assay type: physicochemical
[2] = Solubility of compound in simulated gastric fluid at pH 1.6 after 24 hrs; assay type: ADME
[3] = Volume of distribution at steady state in beagle dog at 1 mg/kg, iv after 24 hrs by LC-MS/MS analysis; assay type: ADME, organism-based, Canis lupus familiaris; settings: in vivo, read-out: Vdss
Procedure, shortened: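 Three fasted male Beagle dogs got a 1 h IV infusion at 1 mg/kg, dosed at 0.2 mg/mL in DMSO:10% w/v Kleptose HPB in saline (2%:98% v/v). Blood went into K-EDTA tubes predose to 24 h, from a cephalic cannula to 2 h and by jugular venepuncture after. Analysis was LC-MS/MS (LLQ 1 ng/mL) with non-compartmental parameters; mean n=3 ± SD.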

[4] = Clearance in beagle dog at 1 mg/kg, iv after 24 hrs by LC-MS/MS analysis; assay type: ADME, organism-based, Canis lupus familiaris; settings: in vivo
Procedure, shortened: (§1)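 Male animals (CD rat and Beagle dog, n=3; CD1 mouse, n=5) given a 1 h i.v. infusion at 1 mg/kg. Vehicle: DMSO:10% Kleptose HPB in saline (2%:98% v/v), 0.2 mg/mL. Serial blood sampled up to 24 h and assayed by LC-MS/MS. Values from non-compartmental analysis, mean ± SD.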

[5] = Oral bioavailability in beagle dog at 2 mg/kg 24 hrs by LC-MS/MS analysis; assay type: ADME, organism-based, Canis lupus familiaris; settings: in vivo
Procedure, shortened: (§2)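 Oral dose as a suspension in 1% methylcellulose: CD rat 3 mg/kg (2 rats, crossover after i.v.), Beagle dog 2 mg/kg (fasted, crossover after i.v.), CD1 mouse 3 mg/kg by gavage (n=4). Blood sampled up to 24 h and assayed by LC-MS/MS. Bioavailability was referenced to the 1 h i.v. infusion at 1 mg/kg, by non-compartmental analysis.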

[6] = Solubility of compound in FaSSIF at pH 6.5 after 24 hrs; assay type: physicochemical
[7] = Half life in beagle dog at 1 mg/kg, iv after 24 hrs by LC-MS/MS analysis; assay type: ADME, organism-based, Canis lupus familiaris; settings: in vivo; procedure, shortened: as §1
[8] = Volume of distribution at steady state in CD1 mouse at 1 mg/kg, iv after 24 hrs by LC-MS/MS analysis; assay type: ADME, organism-based; settings: in vivo, read-out: Vdss
Procedure, shortened: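 Male CD1 mice with a jugular vein cannula got a 1 h IV infusion at 1 mg/kg, dosed at 0.2 mg/mL in DMSO:10% w/v Kleptose HPB in saline (2%:98% v/v). Serial tail-vein blood (ca. 25 µL) was taken up to 24 h and assayed against calibration standards in control blood. Non-compartmental analysis was used; n=5, mean ± SD.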

[9] = Half life in CD rat at 1 mg/kg, iv after 24 hrs by LC-MS/MS analysis; assay type: ADME, organism-based; settings: in vivo; procedure, shortened: as §1
[10] = Oral bioavailability in CD rat at 3 mg/kg after 24 hrs by LC-MS/MS analysis; assay type: ADME, organism-based; settings: in vivo; procedure, shortened: as §2
[11] = Clearance in CD rat at 1 mg/kg, iv after 24 hrs by LC-MS/MS analysis; assay type: ADME, organism-based; settings: in vivo; procedure, shortened: as §1
[12] = Oral bioavailability in CD1 mouse at 3 mg/kg after 24 hrs by LC-MS/MS analysis; assay type: ADME, organism-based; settings: in vivo; procedure, shortened: as §2
[13] = Volume of distribution at steady state in CD rat at 1 mg/kg, iv after 24 hrs by LC-MS/MS analysis; assay type: ADME, organism-based; settings: in vivo, read-out: Vdss; procedure, shortened: as §1
[14] = Half life in CD1 mouse at 1 mg/kg, iv after 24 hrs by LC-MS/MS analysis; assay type: ADME, organism-based; settings: in vivo; procedure, shortened: as §1
[15] = Clearance in CD1 mouse at 1 mg/kg, iv after 24 hrs by LC-MS/MS analysis; assay type: ADME, organism-based; settings: in vivo; procedure, shortened: as §1

Row | SMILES | solubility at 24 h [1] | solubility at 24 h [2] | Vd [3] | clearance [4] | bioavailability [5] | solubility at 24 h [6] | half-life [7] | Vd [8] | half-life [9] | bioavailability [10] | clearance [11] | bioavailability [12] | Vd [13] | half-life [14] | clearance [15]
1 | Cc1c2c(nn1-c1nnc(-c3ccc(OC(C)C)c(Cl)c3)s1)CCN(CCC(=O)O)C2.Cl | 46 µg/mL | 7 µg/mL | 5.3 L/kg | 33 mL/min/kg | 44% | 16 µg/mL | 6.5 h | – | – | – | – | – | – | – | –
2 | Cc1c2c(nn1-c1nnc(-c3ccc(OC(C)C)c(Cl)c3)s1)CCN(CCC(=O)O)C2.O=C(O)C(F)(F)F | 4 µg/mL | 37 µg/mL | – | – | – | 3 µg/mL | – | 3.3 L/kg | 4.4 h | 48% | 24 mL/min/kg | 79% | 3.7 L/kg | 3.8 h | 16 mL/min/kg
